Results from ChEMBL document CHEMBL3351351, “Synthesis and evaluation of sulfonylethyl-containing phosphotriesters of 3'-azido-3'-deoxythymidine as anticancer prodrugs” (Bioorg Med Chem, 2014).
pIC50: −log10 of the molar value.

Columns and labels:
MCF7 = assay: Cytotoxicity against human MCF7 cells after 72 hrs by MTT assay; assay type: functional, cell-based; conditions: MCF7, 72 h
[1] = Half life in human plasma by TLC; assay type: ADME, cell-free
Outline: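 Freshly reconstituted lyophilized human plasma in 0.1 M phosphate buffer pH 7.4 (0.4 mL plasma solution plus 0.1 mL drug solution) incubated at 37 °C. Stopped as for the buffer test, proteins spun out at 3000 × g for 30 min, supernatant run on TLC. Half-life from first-order decay, three independent experiments; the ratio compares it with the buffer half-life.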

143B [2] = assay: Cytotoxicity against human 143B cells after 72 hrs by MTT assay; assay type: functional, cell-based
SW-620 = assay: Cytotoxicity against human SW620 cells after 72 hrs by MTT assay; assay type: functional, cell-based; conditions: SW-620, 72 h
[3] = Cytotoxicity against human H460 cells after 72 hrs by MTT assay; assay type: functional, cell-based; conditions: NCI-H460, 72 h
[4] = Cytotoxicity against human KB-3-1 cells after 72 hrs by MTT assay; assay type: functional, cell-based; conditions: KB 3-1, 72 h
[5] = Half life in 0.1 M phosphate buffer at pH 7.4 at 37 degC by TLC; assay type: physicochemical
Outline: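 Compound incubated in 0.1 M phosphate buffer pH 7.4 at 37 °C with shaking for varying times. Stopped with 2.0 M acetate buffer (pH 5) and ethanol, then chilled on ice and analysed by TLC. Percent parent left relative to zero-time control plotted against time; t1/2 = ln2/k from decay rate constant; mean ± SD of three independent experiments.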

143B [6] = assay: Cytotoxicity against human thymidine kinase-deficient 143B cells after 72 hrs by MTT assay; assay type: functional, cell-based
143B [7] = assay: Ratio of IC50 for human thymidine kinase-deficient 143B cells to IC50 for human 143B cells; assay type: functional
Outline: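 143B kept in EMEM with 10% FBS and 1% penicillin/streptomycin; the TK-deficient 143B/TK⁻ line kept in EMEM with 0.015 mg/mL 5-BrdU.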

Row | SMILES | pIC50 (MCF7) | half-life [1] [h] | pIC50 (143B [2]) | pIC50 (SW-620) | pIC50 [3] | pIC50 [4] | half-life [5] [h] | pIC50 (143B [6]) | Ratio IC50 (143B [7])
1 | Cc1cn([C@H]2C[C@H](N=[N+]=[N-])[C@@H](COP(=O)(OCCS(=O)(=O)c3ccccc3)OCCS(=O)(=O)c3ccccc3)O2)c(=O)[nH]c1=O | 4.79 | 0.23 | 4.79 | 4.37 | 5.12 | 4.96 | 0.71 |  | 
2 | Cc1ccc(S(=O)(=O)CCOP(=O)(OCCS(=O)(=O)c2ccc(C)cc2)OC[C@H]2O[C@@H](n3cc(C)c(=O)[nH]c3=O)C[C@@H]2N=[N+]=[N-])cc1 | 4.71 | 0.4 | 4.71 | 4.33 | 4.95 | 4.84 | 1.09 |  | 
3 | COc1ccc(S(=O)(=O)CCOP(=O)(OCCS(=O)(=O)c2ccc(OC)cc2)OC[C@H]2O[C@@H](n3cc(C)c(=O)[nH]c3=O)C[C@@H]2N=[N+]=[N-])cc1 | 5.20 | 0.55 | 5.26 | 5.12 | 5.77 | 5.33 | 1.44 | 5.29 | 0.9
4 | Cc1cn([C@H]2C[C@H](N=[N+]=[N-])[C@@H](COP(=O)(OCCS(=O)(=O)c3ccc(Cl)cc3)OCCS(=O)(=O)c3ccc(Cl)cc3)O2)c(=O)[nH]c1=O | 5.02 | 0.13 | 5.11 | 4.93 | 5.35 | 5.11 | 0.36 | 5.06 | 1.1
5 | Cc1cn([C@H]2C[C@H](N=[N+]=[N-])[C@@H](COP(=O)(OCCS(=O)(=O)c3ccc([N+](=O)[O-])cc3)OCCS(=O)(=O)c3ccc([N+](=O)[O-])cc3)O2)c(=O)[nH]c1=O | 4.64 | 0.02 | 4.64 | 4.24 | 4.82 | 4.69 | 0.07 |  | 
6 | Cc1cn([C@H]2C[C@H](N=[N+]=[N-])[C@@H](COP(=O)(OCC(C)S(=O)(=O)c3ccccc3)OCC(C)S(=O)(=O)c3ccccc3)O2)c(=O)[nH]c1=O (some centres undefined) | 4.56 | 4.21 | 4.56 | 4.17 | 4.63 | 4.60 | 13.6 |  | 
7 | Cc1cn([C@H]2C[C@H](N=[N+]=[N-])[C@@H](COP(=O)(OC(C)CS(=O)(=O)c3ccccc3)OC(C)CS(=O)(=O)c3ccccc3)O2)c(=O)[nH]c1=O (some centres undefined) | 4.65 | 1.35 | 4.65 | 4.26 | 4.84 | 4.74 | 3.56 |  | 
8 | CCC(CS(=O)(=O)c1ccccc1)OP(=O)(OC[C@H]1O[C@@H](n2cc(C)c(=O)[nH]c2=O)C[C@@H]1N=[N+]=[N-])OC(CC)CS(=O)(=O)c1ccccc1 (some centres undefined) | 4.91 | 1.77 | 4.94 | 4.56 | 5.29 | 5.08 | 5.42 | 4.88 | 1.2
9 | Cc1cn([C@H]2C[C@H](N=[N+]=[N-])[C@@H](COP(=O)(OC(C)C(C)S(=O)(=O)c3ccccc3)OC(C)C(C)S(=O)(=O)c3ccccc3)O2)c(=O)[nH]c1=O (some centres undefined) | 4.57 | 70.1 | 4.58 | 4.18 | 4.65 | 4.62 | 279 |  | 
10 | Cc1cn([C@H]2C[C@H](N=[N+]=[N-])[C@@H](COP(=O)(OCC(c3ccccc3)S(=O)(=O)c3ccccc3)OCC(c3ccccc3)S(=O)(=O)c3ccccc3)O2)c(=O)[nH]c1=O (some centres undefined) | 4.85 | 0.51 | 4.85 | 4.38 | 5.15 | 5.01 | 2.16 | 4.70 | 1.2
11 | Cc1cn([C@H]2C[C@H](N=[N+]=[N-])[C@@H](COP(=O)(OCCS(=O)(=O)c3ccccc3)Oc3ccccc3)O2)c(=O)[nH]c1=O (some centres undefined) | 4.60 | 0.45 | 4.59 | 4.21 | 4.74 | 4.66 | 1.22 |  | 
12 | Cc1ccc(OP(=O)(OCCS(=O)(=O)c2ccccc2)OC[C@H]2O[C@@H](n3cc(C)c(=O)[nH]c3=O)C[C@@H]2N=[N+]=[N-])cc1 (some centres undefined) | 4.55 | 0.6 | 4.55 | 4.14 | 4.61 | 4.57 | 1.32 |  | 
13 | COc1ccc(OP(=O)(OCCS(=O)(=O)c2ccccc2)OC[C@H]2O[C@@H](n3cc(C)c(=O)[nH]c3=O)C[C@@H]2N=[N+]=[N-])cc1 (some centres undefined) | 4.69 | 0.6 | 4.69 | 4.33 | 4.91 | 4.82 | 1.53 | 4.60 | 1.3
14 | Cc1cn([C@H]2C[C@H](N=[N+]=[N-])[C@@H](COP(=O)(OCCS(=O)(=O)c3ccccc3)Oc3ccc(F)cc3)O2)c(=O)[nH]c1=O (some centres undefined) | 4.58 | 0.37 | 4.58 | 4.19 | 4.68 | 4.63 | 1.08 |  | 
15 | Cc1cn([C@H]2C[C@H](N=[N+]=[N-])[C@@H](COP(=O)(OCCS(=O)(=O)c3ccccc3)Oc3ccc(Cl)cc3)O2)c(=O)[nH]c1=O (some centres undefined) | 4.60 | 0.35 | 4.61 | 4.21 | 4.75 | 4.67 | 0.79 |  | 
16 | Cc1ccc(OP(=O)(OCCSc2ccccc2)OC[C@H]2O[C@@H](n3cc(C)c(=O)[nH]c3=O)C[C@@H]2N=[N+]=[N-])cc1 (some centres undefined) |  | 20 |  |  |  |  | 12 |  | 
17 | Cc1cn([C@H]2C[C@H](N=[N+]=[N-])[C@@H](CO)O2)c(=O)[nH]c1=O [ZIDOVUDINE] | 4.86 |  | 4.91 | 4.41 | 5.17 | 5.04 |  | 3.83 | 12.1
